Experiments:
Shake-flask logD7.4 = type: physicochemical; details: pH 7.4
[1] = test system: ionotropic glutamate receptors (iGluR); assay: Off-target counter screen at 10 μM; type: binding
5-HT1A = target: T1, 5-HT1A (Homo sapiens, UniProt P08908); assay: Off-target counter screen at 10 μM; type: binding; details: read-out: target inhibition, 5-HT1A
T1 sequence (P08908 1-422): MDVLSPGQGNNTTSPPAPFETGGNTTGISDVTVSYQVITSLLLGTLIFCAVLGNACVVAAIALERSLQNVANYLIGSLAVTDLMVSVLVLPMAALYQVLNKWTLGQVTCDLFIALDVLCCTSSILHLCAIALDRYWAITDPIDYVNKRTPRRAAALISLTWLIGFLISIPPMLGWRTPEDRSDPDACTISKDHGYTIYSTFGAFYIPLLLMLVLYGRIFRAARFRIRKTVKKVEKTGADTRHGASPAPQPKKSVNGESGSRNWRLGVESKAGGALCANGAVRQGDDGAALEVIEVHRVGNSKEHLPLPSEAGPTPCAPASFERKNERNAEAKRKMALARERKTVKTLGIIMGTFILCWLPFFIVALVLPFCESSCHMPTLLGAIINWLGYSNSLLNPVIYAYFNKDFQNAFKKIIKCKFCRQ

Alpha2C = target: T2, Alpha2C (Homo sapiens, UniProt P18825); assay: Off-target counter screen at 10 μM; type: binding; details: read-out: target inhibition, Alpha2C
T2 sequence (P18825 1-462): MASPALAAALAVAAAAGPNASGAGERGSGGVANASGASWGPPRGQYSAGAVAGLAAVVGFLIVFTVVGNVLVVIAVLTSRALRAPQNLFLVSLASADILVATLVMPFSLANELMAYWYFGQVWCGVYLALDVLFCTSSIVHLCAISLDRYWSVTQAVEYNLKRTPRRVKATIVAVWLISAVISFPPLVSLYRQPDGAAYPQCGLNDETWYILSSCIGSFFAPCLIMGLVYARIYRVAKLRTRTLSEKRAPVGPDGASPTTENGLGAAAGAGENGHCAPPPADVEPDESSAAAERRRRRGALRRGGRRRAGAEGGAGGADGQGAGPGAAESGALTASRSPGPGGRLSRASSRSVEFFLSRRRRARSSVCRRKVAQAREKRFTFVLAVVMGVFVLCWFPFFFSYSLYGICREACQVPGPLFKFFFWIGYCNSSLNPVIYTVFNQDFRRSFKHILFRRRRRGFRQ

[2] = target: DOR (delta opioid receptor) (Homo sapiens, UniProt P41143); assay: Off-target counter screen at 10 μM; type: binding; details: read-out: target inhibition, DOR
5-HT1A, Alpha2C and DOR = assay: Follow-up binding assays, selectivity towards TARP γ−8; details: follow-up 5-HT1A
TARP γ−8 [3] = target: T3, TARP γ−8 (Rattus norvegicus, UniProt Q8VHW5); assay: In vitro autoradiography on rat brain sections; type: binding
T3 sequence (Q8VHW5 1-421): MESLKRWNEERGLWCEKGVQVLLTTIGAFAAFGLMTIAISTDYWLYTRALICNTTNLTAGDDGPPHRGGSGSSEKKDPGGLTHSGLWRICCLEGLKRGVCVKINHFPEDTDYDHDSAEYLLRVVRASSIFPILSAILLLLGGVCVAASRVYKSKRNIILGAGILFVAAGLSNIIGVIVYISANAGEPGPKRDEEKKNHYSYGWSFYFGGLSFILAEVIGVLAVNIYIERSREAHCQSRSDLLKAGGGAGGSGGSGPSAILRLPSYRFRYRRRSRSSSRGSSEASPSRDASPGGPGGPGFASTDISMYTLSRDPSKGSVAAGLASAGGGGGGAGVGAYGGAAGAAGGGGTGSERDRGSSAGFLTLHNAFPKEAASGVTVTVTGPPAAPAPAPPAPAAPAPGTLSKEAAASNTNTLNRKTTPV
In short: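 Frozen rat brain sections (stored −80 °C) were pre-incubated in 50 mM Tris-HCl for 20 min at ambient temperature, then incubated with the 11C-labelled test compound. For blocking, unlabelled inhibitor (1 μM) was added to the incubation solution beforehand. Sections were washed three times in ice-cold buffer, dipped 10 s in cold water, cold-air dried and exposed to imaging plates. ROI radioactivity was read as PSL/mm2.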

TARP γ−8 [4] = target: T3, TARP γ−8; assay: PET imaging in rat brain; type: in vivo, Sprague-Dawley rats
In short: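 Male Sprague-Dawley rats (210−230 g) were kept under 1–2% isoflurane. The 11C-labelled test compound was injected via tail-vein catheter (38.5 ± 2.8 MBq, 0.3 ± 0.2 nmol), followed by a dynamic 3D PET scan for 60 min, co-registered to an MR template. Decay-corrected data were expressed as SUV, and BPND maps were derived by SRTM. Mean ± SD, n = 3.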

[5] = In vitro stability of the formulated radioligand; type: physicochemical
In short: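 After HPLC purification, the radiotracer fraction was collected into Tween 80 and ethanol, evaporated and redissolved in 5 mL sterile normal saline. It was then passed through a 0.22 μm filter. The formulated solution was checked for radiolysis up to 90 min.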

[6] = tracer [11C]15, pretreatment with JNJ-55511118 (1 mg/kg), rat
[7] = tracer [11C]8, blocking with 8 (1 μM)

Sequence of DOR (delta opioid receptor) (P41143 whole entry): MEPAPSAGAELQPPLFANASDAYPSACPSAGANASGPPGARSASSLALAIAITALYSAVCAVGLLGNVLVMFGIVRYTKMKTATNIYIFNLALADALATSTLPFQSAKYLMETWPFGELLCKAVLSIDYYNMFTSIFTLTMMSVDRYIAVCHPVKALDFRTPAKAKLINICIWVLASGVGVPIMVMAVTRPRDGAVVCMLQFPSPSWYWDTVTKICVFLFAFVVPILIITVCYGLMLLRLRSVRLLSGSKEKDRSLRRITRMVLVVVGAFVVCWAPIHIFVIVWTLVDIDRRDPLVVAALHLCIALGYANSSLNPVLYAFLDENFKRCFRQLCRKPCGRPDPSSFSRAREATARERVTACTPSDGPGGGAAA

For `Cc1ccc2nc(C3CCC3)n(-c3ccc4[nH]c(=O)sc4c3)c2n1` [Compound 8, 6-(2-Cyclobutyl-5-methyl-3H-imidazo[4,5-b]pyridin-3-yl)benzo[d]thiazol-2(3H)-one], the logD (Shake-flask logD7.4) was 2.3 ± 0.06.

For `Cc1ccc2nc(C3CCC3)n(-c3ccc4[nH]ncc4c3)c2n1` [Compound 15, 2-Cyclobutyl-3-(1H-indazol-5-yl)-5-methyl-3H-imidazo[4,5-b]pyridine], the logD (Shake-flask logD7.4) was 2.5 ± 0.01, the “interaction with related iGlu receptor family” value [1] was “no substantial interaction” and the inhibition at 10 µM (5-HT1A) was over 50%. The inhibition at 10 µM (Alpha2C) was over 50%, the inhibition at 10 µM [2] was over 50% and the “selectivity towards TARP γ−8 among any other tested CNS targets” value (5-HT1A, Alpha2C and DOR) was “greater than 750 fold”.

With `O=c1[nH]c2ccc(-c3c(Cl)cccc3OC(F)(F)F)cc2[nH]1` [JNJ-55511118, reference compound] the “reduction of uptake in hippocampus” value (TARP γ−8 [3]; tracer [11C]15, blocking with JNJ-55511118 (1 μM)) was 77%, the “reduction of BPND values” (TARP γ−8 [4]; [6]) was 66–81% and the “reduction of radioactivity uptake in hippocampus based on AUC” value (TARP γ−8 [4]; [6]) was 35–47%.

With `[11CH3]c1ccc2nc(C3CCC3)n(-c3ccc4[nH]c(=O)sc4c3)c2n1` [[^11C]8, 6-(2-cyclobutyl-5-[^11C]methyl-3H-imidazo[4,5-b]pyridin-3-yl)benzo[d]thiazol-2(3H)-one] the “radiolysis in the formulated solution” value ([5]; up to 90 min) was “no radiolysis was observed”, the in vitro stability ([5]; up to 90 min after formulation) was over 95% and the “change of bound radioactivity in cerebellum (reference region)” value (TARP γ−8 [3]; [7]) was “no notable change”. The “reduction of bound radioactivity in hippocampus” value (TARP γ−8 [3]; [7]) was 83%, the “maximum SUV in the brain” value (TARP γ−8 [4]; at 2.5 min, baseline, rat) was 0.4 and the “blood brain barrier penetration” value (TARP γ−8 [4]; rat PET, baseline) was “failed to penetrate the blood brain barrier”.

From paper PMC10448436 (Journal of medicinal chemistry, 2022)
